Active and inactive are the calls of the source. The rule behind the calls is not given here. Non-standard residues stand in square brackets, D forms with d. Residues, ends and D or L forms follow the SMILES beside them. Bip = N[C@@H](Cc1ccc(-c2ccccc2)cc1)C(=O)O; dPhe(4-I) = N[C@H](Cc1ccc(I)cc1)C(=O)O; 2Nal = N[C@@H](Cc1ccc2ccccc2c1)C(=O)O; d2Nal = N[C@H](Cc1ccc2ccccc2c1)C(=O)O; Bta = N[C@@H](Cc1csc2ccccc12)C(=O)O
Key:
[1] = target: T1, Melanocortin receptor 4 (Mus musculus, UniProt P56450); experiment: Agonist activity at mouse MC4R expressed in HEK293 cells assessed as induction of cAMP accumulation up to 100 uM after 2 hrs by alpha screen assay relative to NDP-MSH; format: cell-based; details: read-out: Activity
T1 sequence (P56450 whole entry): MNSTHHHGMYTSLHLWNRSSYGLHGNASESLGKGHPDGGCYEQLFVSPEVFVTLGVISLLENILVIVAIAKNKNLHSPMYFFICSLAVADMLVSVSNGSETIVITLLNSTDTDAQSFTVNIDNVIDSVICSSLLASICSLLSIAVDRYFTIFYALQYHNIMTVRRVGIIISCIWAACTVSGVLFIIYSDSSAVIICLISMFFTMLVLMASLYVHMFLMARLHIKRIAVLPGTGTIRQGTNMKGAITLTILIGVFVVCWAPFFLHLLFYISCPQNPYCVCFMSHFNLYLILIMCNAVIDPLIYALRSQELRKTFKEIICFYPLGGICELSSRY

[2] = target: T1, Melanocortin receptor 4; experiment: Agonist activity at mouse MC4R expressed in HEK293 cells assessed as induction of cAMP accumulation after 2 hrs by alpha screen assay; format: cell-based
[3] = target: Melanocortin receptor 4 (Mus musculus) (UniProt P56450); experiment: Antagonist activity at mouse MC4R expressed in HEK293 cells assessed as inhibition of NDP-MSH induced-cAMP accumulation up to 10 uM after 2 hrs by alpha screen assay; format: functional, cell-based
Sequence of Melanocortin receptor 4 (Mus musculus) (P56450 whole entry): as above
In short: (§1)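 mouse MC3R or MC4R in stably transfected HEK293 cells, AlphaScreen cAMP assay (IBMX stimulation buffer, 2 h RT incubation, then 2 h with donor-bead lysis mix). […] Run in triplicate.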

[4] = target: Melanocortin receptor 3 (Mus musculus) (UniProt P33033); experiment: Agonist activity at mouse MC3R expressed in HEK293 cells assessed as induction of cAMP accumulation at 100 uM after 2 hrs by alpha screen assay relative to NDP-MSH; format: functional, cell-based
Sequence of Melanocortin receptor 3 (Mus musculus) (P33033 whole entry): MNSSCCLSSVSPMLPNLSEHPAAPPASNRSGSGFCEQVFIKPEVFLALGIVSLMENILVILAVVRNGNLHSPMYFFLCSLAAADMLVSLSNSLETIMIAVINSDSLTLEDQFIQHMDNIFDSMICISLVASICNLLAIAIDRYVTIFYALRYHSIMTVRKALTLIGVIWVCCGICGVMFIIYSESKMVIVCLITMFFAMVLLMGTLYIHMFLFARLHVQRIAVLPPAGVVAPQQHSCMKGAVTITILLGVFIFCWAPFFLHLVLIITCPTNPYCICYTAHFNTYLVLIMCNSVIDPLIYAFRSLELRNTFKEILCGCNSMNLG
In short: (§2)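 HEK293 stably expressing mouse MC1R/MC3R/MC4R/MC5R (pCDNA3). Cells in stimulation buffer (HBSS, 0.5 mM IBMX, 5 mM HEPES, 0.1% BSA, pH 7.4) at 1000 cells/μL with anti-cAMP acceptor beads. Ligand given 10−4 to 10−10 M (or 10−6 to 10−12 M) for 2 h at RT in the dark, then donor beads/biotin-cAMP lysis mix for 2 h. AlphaScreen cAMP read-out, normalized to 10−6 M NDP-MSH as 100%.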

[5] = target: Melanocortin receptor 3 (Mus musculus) (UniProt P33033); experiment: Antagonist activity at mouse MC3R expressed in HEK293 cells assessed as inhibition of NDP-MSH induced-cAMP accumulation up to 10 uM after 2 hrs by alpha screen assay; format: functional, cell-based; in short: as §1
[6] = target: Melanocyte-stimulating hormone receptor (Mus musculus) (UniProt Q01727); experiment: Agonist activity at mouse MC1R expressed in HEK293 cells assessed as induction of cAMP accumulation at 100 uM after 2 hrs by alpha screen assay relative to NDP-MSH; format: functional, cell-based; in short: as §2
Sequence of Melanocyte-stimulating hormone receptor (Mus musculus) (Q01727 whole entry, looked up): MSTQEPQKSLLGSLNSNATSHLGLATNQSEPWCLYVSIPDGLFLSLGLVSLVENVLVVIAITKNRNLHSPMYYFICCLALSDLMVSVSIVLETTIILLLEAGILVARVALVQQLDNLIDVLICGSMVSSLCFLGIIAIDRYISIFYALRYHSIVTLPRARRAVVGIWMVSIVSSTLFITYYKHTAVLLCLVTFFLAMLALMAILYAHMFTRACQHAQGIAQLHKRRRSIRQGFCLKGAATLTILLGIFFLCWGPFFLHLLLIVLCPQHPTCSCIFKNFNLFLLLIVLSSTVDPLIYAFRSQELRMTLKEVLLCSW

[7] = target: T1, Melanocortin receptor 4; experiment: Agonist activity at mouse MC4R expressed in HEK293 cells assessed as induction of cAMP accumulation at 100 uM after 2 hrs by alpha screen assay relative to NDP-MSH; format: cell-based; in short: as §2
[8] = target: Melanocortin receptor 5 (Mus musculus) (UniProt P41149); experiment: Agonist activity at mouse MC5R expressed in HEK293 cells assessed as induction of cAMP accumulation at 100 uM after 2 hrs by alpha screen assay relative to NDP-MSH; format: functional, cell-based; in short: as §2
Sequence of Melanocortin receptor 5 (Mus musculus) (P41149 whole entry): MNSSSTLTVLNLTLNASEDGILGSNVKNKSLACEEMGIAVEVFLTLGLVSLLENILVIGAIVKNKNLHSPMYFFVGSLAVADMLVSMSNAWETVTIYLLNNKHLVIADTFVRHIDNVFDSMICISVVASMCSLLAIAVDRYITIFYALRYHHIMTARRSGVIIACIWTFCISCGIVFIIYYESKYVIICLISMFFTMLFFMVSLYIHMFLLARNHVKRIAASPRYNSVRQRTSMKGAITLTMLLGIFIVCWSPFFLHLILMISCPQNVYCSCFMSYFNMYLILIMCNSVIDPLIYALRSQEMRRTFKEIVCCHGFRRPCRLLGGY

[9] = target: T2, Melanocortin receptor 4 (Homo sapiens, UniProt P32245); experiment: Agonist activity at human MC4R expressed in CHO cells assessed as induction of cAMP activation after 45 mins; format: cell-based; details: 0.75 h
T2 sequence (P32245 whole entry): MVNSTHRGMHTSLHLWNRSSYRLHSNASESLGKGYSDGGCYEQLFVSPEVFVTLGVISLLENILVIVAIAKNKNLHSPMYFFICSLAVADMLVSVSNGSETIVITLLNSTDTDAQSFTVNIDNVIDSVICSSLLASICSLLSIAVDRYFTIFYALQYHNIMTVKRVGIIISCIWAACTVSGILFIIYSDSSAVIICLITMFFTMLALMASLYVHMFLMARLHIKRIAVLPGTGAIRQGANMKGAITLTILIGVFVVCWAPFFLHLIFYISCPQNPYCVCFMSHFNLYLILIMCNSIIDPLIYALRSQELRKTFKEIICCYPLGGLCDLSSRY

[10] = target: Melanocortin receptor 3 (Homo sapiens) (UniProt P41968); experiment: Binding affinity to human MC3R expressed in CHO cells assessed by radioligand displacement
Sequence of Melanocortin receptor 3 (Homo sapiens) (P41968 whole entry): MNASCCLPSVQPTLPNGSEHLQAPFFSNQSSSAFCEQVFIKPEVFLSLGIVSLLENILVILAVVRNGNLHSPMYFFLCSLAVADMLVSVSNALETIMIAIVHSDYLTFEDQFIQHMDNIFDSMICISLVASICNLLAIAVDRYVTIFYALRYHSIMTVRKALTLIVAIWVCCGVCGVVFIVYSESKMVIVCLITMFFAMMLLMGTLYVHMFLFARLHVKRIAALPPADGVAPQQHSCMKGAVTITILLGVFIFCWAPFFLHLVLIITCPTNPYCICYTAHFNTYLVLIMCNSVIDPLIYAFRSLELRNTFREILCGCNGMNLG

[11] = target: T2, Melanocortin receptor 4; experiment: Agonist activity at human MC4R expressed in CHO cells assessed as induction of cAMP activation after 45 mins relative to alpha MSH; format: cell-based; details: 0.75 h
[12] = target: T2, Melanocortin receptor 4; experiment: Antagonist activity at human MC4R expressed in CHO cells assessed as inhibition of aplha MSH-induced cAMP activation after 45 mins; format: functional, cell-based
[13] = target: Melanocyte-stimulating hormone receptor (Mus musculus) (UniProt Q01727); experiment: Agonist activity at mouse MC1R expressed in HEK293 cells assessed as induction of cAMP accumulation up to 100 uM after 2 hrs by alpha screen assay relative to NDP-MSH; format: functional, cell-based; in short: as §2
[14] = target: Melanocortin receptor 3 (Mus musculus) (UniProt P33033); experiment: Agonist activity at mouse MC3R expressed in HEK293 cells assessed as induction of cAMP accumulation up to 100 uM after 2 hrs by alpha screen assay relative to NDP-MSH; format: functional, cell-based; in short: as §2
[15] = target: Melanocortin receptor 5 (Mus musculus) (UniProt P41149); experiment: Agonist activity at mouse MC5R expressed in HEK293 cells assessed as induction of cAMP accumulation up to 100 uM after 2 hrs by alpha screen assay relative to NDP-MSH; format: functional, cell-based; in short: as §2

Row | Emax [1] | inhibition [3] | inhibition [5] | Activity [13] | Activity [15] | Structure (SMILES) | other results
1 | < 20% |  |  |  |  | CC(=O)N[C@@H](CCCNC(=N)N)C(=O)N[C@@H](CCCNC(=N)N)C(=O)N[C@H](Cc1ccc(I)cc1)C(=O)N[C@H](Cc1ccc2ccccc2c1)C(N)=O | EC50 [2]: > 100000 nM
2 |  | inactive | inactive |  |  | CC(=O)N[C@@H](Cc1csc2ccccc12)C(=O)N[C@@H](CCCNC(=N)N)C(=O)N[C@H](Cc1ccc(I)cc1)C(=O)N[C@H](Cc1ccc2ccccc2c1)C(N)=O | Activity [4]: 34%; Activity [6]: 36%; Activity [7]: 38%; Activity [8]: 41%
3 |  |  |  |  |  | N=C(N)NCCC[C@H](NC(=O)[C@@H](Cc1ccc(I)cc1)NC(=O)[C@@H]1Cc2ccccc2CN1)C(=O)N[C@@H](Cc1c[nH]c2ccccc12)C(N)=O | Activity [9]: 0.3 nM; IC50 [10]: 75 nM; Emax [11]: > 35%; Ki [12]: 0.79 nM; Kb ([12]; read-out: pA2 (converted)): 0.794 nM
4 |  | inactive | inactive | < 20% |  | CC(=O)N[C@@H](Cc1cnc[nH]1)C(=O)N[C@@H](CCCNC(=N)N)C(=O)N[C@H](Cc1ccc(I)cc1)C(=O)N[C@@H](Cc1ccc(-c2ccccc2)cc1)C(N)=O | 
5 | < 20% | inactive | inactive |  |  | CC(=O)N[C@@H](Cc1ccc2ccccc2c1)C(=O)N[C@@H](CCCNC(=N)N)C(=O)N[C@H](Cc1ccc(I)cc1)C(=O)N[C@@H](Cc1ccc2ccccc2c1)C(N)=O (Ac-[2Nal]R[dPhe(4-I)][2Nal]-NH2) | Activity [4]: 39%
6 |  | inactive | inactive | < 20% | < 20% | CC(=O)N[C@@H](Cc1ccc(-c2ccccc2)cc1)C(=O)N[C@@H](CCCNC(=N)N)C(=O)N[C@H](Cc1ccc(I)cc1)C(=O)N[C@@H](Cc1ccc(-c2ccccc2)cc1)C(N)=O (Ac-[Bip]R[dPhe(4-I)][Bip]-NH2) | Activity [14]: < 20%
7 |  | inactive | inactive | < 20% |  | CC(=O)N[C@@H](Cc1csc2ccccc12)C(=O)N[C@@H](CCCNC(=N)N)C(=O)N[C@H](Cc1ccc(I)cc1)C(=O)N[C@@H](Cc1ccc(-c2ccccc2)cc1)C(N)=O (Ac-[Bta]R[dPhe(4-I)][Bip]-NH2) | 
8 |  |  |  | < 20% |  | CC(=O)N[C@H](Cc1ccc2ccccc2c1)C(=O)N[C@@H](CCCNC(=N)N)C(=O)N[C@H](Cc1ccc(I)cc1)C(=O)N[C@@H](Cc1ccc(-c2ccccc2)cc1)C(N)=O (Ac-[d2Nal]R[dPhe(4-I)][Bip]-NH2) | 
9 |  |  |  |  | < 20% | CC(=O)N[C@H](Cc1ccc2ccccc2c1)C(=O)N[C@@H](CCCNC(=N)N)C(=O)N[C@H](Cc1ccc(I)cc1)C(=O)N[C@@H](Cc1csc2ccccc12)C(N)=O (Ac-[d2Nal]R[dPhe(4-I)][Bta]-NH2) | 
10 | < 20% |  |  |  | < 20% | CC(=O)N[C@H](Cc1ccc2ccccc2c1)C(=O)N[C@@H](CCCNC(=N)N)C(=O)N[C@H](Cc1ccc(I)cc1)C(=O)NC(Cc1ccccc1)C(N)=O (stereo in doubt) | Activity [14]: < 20%

Reference: ChEMBL document CHEMBL4049453, “Discovery of Mixed Pharmacology Melanocortin-3 Agonists and Melanocortin-4 Receptor Tetrapeptide Antagonist Compounds (TACOs) Based on the Sequence Ac-Xaa1-Arg-(pI)DPhe-Xaa4-NH2” (J Med Chem, 2017)
